Results taken from ChEMBL document CHEMBL2331324, “Synthesis and biological evaluation of guanidino analogues of roscovitine” (Eur J Med Chem, 2013).

Columns and labels:
[1] = target: Serine/threonine-protein kinase PAK 2 (Homo sapiens) (UniProt Q13177); assay: Inhibition of recombinant PAK2 (unknown origin) assessed as residual activity using [gamma-33P]ATP as substrate at 1 uM
In short: (§1)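 Selectivity panel run under previously published conditions. Screened at 1 μM in duplicate. Reactions started with [γ-33P]ATP (800 cpm/pmol) at 5, 20 or 50 μM, chosen to be at or below each enzyme's ATP Km. Stopped with phosphoric acid, spotted onto P81 filters. Result expressed as residual kinase activity.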

[2] = target: Serine/threonine-protein kinase 3 (Homo sapiens) (UniProt Q13188); assay: Inhibition of recombinant MST2 (unknown origin) assessed as residual activity using [gamma-33P]ATP as substrate at 1 uM; in short: as §1
[3] = target: Dual specificity mitogen-activated protein kinase kinase 2 (Homo sapiens) (UniProt P36507); assay: Inhibition of recombinant MKK2 (unknown origin) assessed as residual activity using [gamma-33P]ATP as substrate at 1 uM; in short: as §1
[4] = target: Serine/threonine-protein kinase MARK1 (Homo sapiens) (UniProt Q9P0L2); assay: Inhibition of recombinant MARK1 (unknown origin) assessed as residual activity using [gamma-33P]ATP as substrate at 1 uM; in short: as §1
[5] = target: MAP kinase-activated protein kinase 2 (Homo sapiens) (UniProt P49137); assay: Inhibition of recombinant MAPKAPK2 (unknown origin) assessed as residual activity using [gamma-33P]ATP as substrate at 1 uM; in short: as §1
[6] = target: Tyrosine-protein kinase JAK2 (Homo sapiens) (UniProt O60674); assay: Inhibition of recombinant JAK2 (unknown origin) assessed as residual activity using [gamma-33P]ATP as substrate at 1 uM
In short: (§2)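 Recombinant kinase panel screened at 1 µM in duplicate. Reactions started with [γ-33P]ATP (800 cpm/pmol) at 5, 20 or 50 µM, chosen to sit at or below each enzyme's ATP Km. Stopped with phosphoric acid and spotted onto P81 filters. Result given as residual kinase activity.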

[7] = target: Interleukin-1 receptor-associated kinase 4 (Homo sapiens) (UniProt Q9NWZ3); assay: Inhibition of recombinant IRAK4 (unknown origin) assessed as residual activity using [gamma-33P]ATP as substrate at 1 uM; in short: as §2
[8] = target: Fibroblast growth factor receptor 1 (Homo sapiens) (UniProt P11362); assay: Inhibition of recombinant FGF-R1 (unknown origin) assessed as residual activity using [gamma-33P]ATP as substrate at 1 uM; in short: as §2
[9] = target: Misshapen-like kinase 1 (Homo sapiens) (UniProt Q8N4C8); assay: Inhibition of recombinant MINK1 (unknown origin) assessed as residual activity using [gamma-33P]ATP as substrate at 1 uM; in short: as §1
[10] = target: Aurora kinase A/B (Homo sapiens) (UniProt Q96GD4+O14965); assay: Activity at Aurora kinase A/B in human MCF7 cells assessed as histone H3 phosphorylation at Ser10 at 100 uM after 24 hrs by flow cytometry relative to untreated control; format: cell-based
In short: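 Flow cytometry on MCF7 cells exposed 24 h to 100 µM. About one million cells fixed in 90% methanol, rehydrated, and labelled with primary antibody to pH3 Ser10, then an Alexa Fluor 488 secondary. Alexa read at 488/525 nm (ex/em). The value is the fraction of pH3-positive cells in treated cultures divided by that in untreated control.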

[11] = target: Tyrosine-protein kinase Yes (Homo sapiens) (UniProt P07947); assay: Inhibition of recombinant YES1 (unknown origin) assessed as residual activity using [gamma-33P]ATP as substrate at 1 uM
In short: (§3)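 Kinase panel screen with each compound at 1 µM, in duplicate. Reactions were started with [γ-33P]ATP (800 cpm/pmol) at 5, 20 or 50 µM, chosen per enzyme to be at or below its ATP Km. Reactions were stopped with phosphoric acid and spotted onto P81 filters. Results are given as residual kinase activity.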

[12] = target: Tyrosine-protein kinase SYK (Homo sapiens) (UniProt P43405); assay: Inhibition of recombinant SYK (unknown origin) assessed as residual activity using [gamma-33P]ATP as substrate at 1 uM; in short: as §3
[13] = target: Serine/threonine-protein kinase PLK1 (Homo sapiens) (UniProt P53350); assay: Inhibition of recombinant PLK1 (unknown origin) assessed as residual activity using [gamma-33P]ATP as substrate at 1 uM; in short: as §1
[14] = target: Serine/threonine-protein kinase D1 (Homo sapiens) (UniProt Q15139); assay: Inhibition of recombinant PKD1 (unknown origin) assessed as residual activity using [gamma-33P]ATP as substrate at 1 uM; in short: as §1
[15] = target: Dual specificity tyrosine-phosphorylation-regulated kinase 3 (Homo sapiens) (UniProt O43781); assay: Inhibition of recombinant DYRK3 (unknown origin) assessed as residual activity using [gamma-33P]ATP as substrate at 1 uM; in short: as §2
[16] = target: Dual specificity tyrosine-phosphorylation-regulated kinase 2 (Homo sapiens) (UniProt Q92630); assay: Inhibition of recombinant DYRK2 (unknown origin) assessed as residual activity using [gamma-33P]ATP as substrate at 1 uM; in short: as §2
[17] = target: Dual specificity tyrosine-phosphorylation-regulated kinase 1A (Homo sapiens) (UniProt Q13627); assay: Inhibition of recombinant DYRK1A (unknown origin) assessed as residual activity using [gamma-33P]ATP as substrate at 1 uM; in short: as §2
[18] = target: Dual specificity protein kinase CLK2 (Homo sapiens) (UniProt P49760); assay: Inhibition of recombinant CLK2 (unknown origin) assessed as residual activity using [gamma-33P]ATP as substrate at 1 uM; in short: as §2
[19] = target: Casein kinase II (Homo sapiens) (UniProt P67870+P68400+P19784); assay: Inhibition of recombinant CK2 (unknown origin) assessed as residual activity using [gamma-33P]ATP as substrate at 1 uM; format: protein-complex assay; in short: as §2
[20] = target: Cyclin-dependent kinase 2/cyclin A (Homo sapiens) (UniProt P24941+P20248+P78396); assay: Inhibition of recombinant CDK2/cyclin A (unknown origin) assessed as residual activity using [gamma-33P]ATP as substrate at 1 uM; format: protein-complex assay
In short: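 CDK2/cyclin A included in the radiometric panel at 1 µM in duplicate. Reactions started with [γ-33P]ATP (800 cpm/pmol) at 5, 20 or 50 µM, at or below the enzyme's ATP Km. Stopped with phosphoric acid, spotted onto P81 filters; result given as residual kinase activity.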

[21] = target: Calcium/calmodulin-dependent protein kinase type 1 (Homo sapiens) (UniProt Q14012); assay: Inhibition of recombinant CAMK1 (unknown origin) assessed as residual activity using [gamma-33P]ATP as substrate at 1 uM; in short: as §2
[22] = target: Tyrosine-protein kinase BTK (Homo sapiens) (UniProt Q06187); assay: Inhibition of recombinant BTK (unknown origin) assessed as residual activity using [gamma-33P]ATP as substrate at 1 uM; in short: as §2
[23] = target: Serine/threonine-protein kinase BRSK2 (Homo sapiens) (UniProt Q8IWQ3); assay: Inhibition of recombinant BRSK2 (unknown origin) assessed as residual activity using [gamma-33P]ATP as substrate at 1 uM; in short: as §2
[24] = target: Cyclin-dependent kinase 1/cyclin B1 (Homo sapiens, UniProt P06493); assay: Inhibition of recombinant CDK1/cyclin B (unknown origin) using histone H1 as substrate in presence of [gamma-33P]ATP; format: protein-complex assay

Chain of Fibroblast growth factor receptor 1 (Homo sapiens) (P11362 22-822 limits assumed): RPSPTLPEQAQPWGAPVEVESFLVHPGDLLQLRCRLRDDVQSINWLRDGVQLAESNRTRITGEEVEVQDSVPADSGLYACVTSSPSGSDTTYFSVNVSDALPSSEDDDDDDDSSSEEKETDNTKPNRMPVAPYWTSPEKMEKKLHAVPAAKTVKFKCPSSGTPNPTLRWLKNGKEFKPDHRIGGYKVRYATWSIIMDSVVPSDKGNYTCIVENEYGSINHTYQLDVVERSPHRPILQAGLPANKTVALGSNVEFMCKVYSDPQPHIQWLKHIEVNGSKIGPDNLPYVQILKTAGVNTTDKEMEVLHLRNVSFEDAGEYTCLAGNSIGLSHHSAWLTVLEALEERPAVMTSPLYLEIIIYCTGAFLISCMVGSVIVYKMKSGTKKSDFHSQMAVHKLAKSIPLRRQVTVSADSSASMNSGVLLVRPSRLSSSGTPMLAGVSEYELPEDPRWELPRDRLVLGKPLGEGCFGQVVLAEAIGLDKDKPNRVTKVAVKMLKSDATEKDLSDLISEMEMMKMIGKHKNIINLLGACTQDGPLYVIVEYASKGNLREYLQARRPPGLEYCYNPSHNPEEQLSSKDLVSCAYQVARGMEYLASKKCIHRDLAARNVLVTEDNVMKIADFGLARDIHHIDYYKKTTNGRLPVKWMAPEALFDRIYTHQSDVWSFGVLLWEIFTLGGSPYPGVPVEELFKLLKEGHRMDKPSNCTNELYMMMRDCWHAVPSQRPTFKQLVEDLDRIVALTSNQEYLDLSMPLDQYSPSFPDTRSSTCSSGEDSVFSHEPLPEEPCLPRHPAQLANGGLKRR
Chain of Serine/threonine-protein kinase 3 (Homo sapiens) (Q13188 whole entry): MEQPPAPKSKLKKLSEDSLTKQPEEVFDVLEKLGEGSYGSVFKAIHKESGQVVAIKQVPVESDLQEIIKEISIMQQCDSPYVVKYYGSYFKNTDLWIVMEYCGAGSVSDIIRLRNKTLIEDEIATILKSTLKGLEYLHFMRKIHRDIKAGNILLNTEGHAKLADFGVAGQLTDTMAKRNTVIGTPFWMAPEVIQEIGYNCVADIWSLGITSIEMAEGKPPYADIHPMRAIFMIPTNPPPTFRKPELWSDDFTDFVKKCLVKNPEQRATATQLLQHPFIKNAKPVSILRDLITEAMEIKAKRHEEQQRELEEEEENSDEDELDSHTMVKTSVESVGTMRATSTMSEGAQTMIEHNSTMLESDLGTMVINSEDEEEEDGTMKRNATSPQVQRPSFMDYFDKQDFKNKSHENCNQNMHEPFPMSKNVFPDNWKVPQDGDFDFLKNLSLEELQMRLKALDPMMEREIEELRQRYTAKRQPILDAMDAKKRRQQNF
Chain of Serine/threonine-protein kinase PLK1 (Homo sapiens) (P53350 whole entry): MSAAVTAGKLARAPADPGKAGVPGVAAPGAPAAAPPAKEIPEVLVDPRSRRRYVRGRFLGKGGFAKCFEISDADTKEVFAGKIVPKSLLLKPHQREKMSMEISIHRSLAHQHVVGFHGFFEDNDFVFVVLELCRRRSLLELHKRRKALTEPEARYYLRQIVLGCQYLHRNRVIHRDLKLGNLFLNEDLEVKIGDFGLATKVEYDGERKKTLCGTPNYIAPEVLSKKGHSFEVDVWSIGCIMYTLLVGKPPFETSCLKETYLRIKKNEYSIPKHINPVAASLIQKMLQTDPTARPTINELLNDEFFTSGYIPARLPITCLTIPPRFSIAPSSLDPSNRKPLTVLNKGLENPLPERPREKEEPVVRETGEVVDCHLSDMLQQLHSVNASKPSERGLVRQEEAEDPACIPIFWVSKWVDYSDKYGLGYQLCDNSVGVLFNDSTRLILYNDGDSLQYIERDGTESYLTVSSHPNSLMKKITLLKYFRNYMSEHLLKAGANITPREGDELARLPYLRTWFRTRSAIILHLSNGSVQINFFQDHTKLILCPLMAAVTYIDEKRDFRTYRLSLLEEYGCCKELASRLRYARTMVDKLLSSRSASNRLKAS
Chain of Dual specificity tyrosine-phosphorylation-regulated kinase 3 (Homo sapiens) (O43781 whole entry): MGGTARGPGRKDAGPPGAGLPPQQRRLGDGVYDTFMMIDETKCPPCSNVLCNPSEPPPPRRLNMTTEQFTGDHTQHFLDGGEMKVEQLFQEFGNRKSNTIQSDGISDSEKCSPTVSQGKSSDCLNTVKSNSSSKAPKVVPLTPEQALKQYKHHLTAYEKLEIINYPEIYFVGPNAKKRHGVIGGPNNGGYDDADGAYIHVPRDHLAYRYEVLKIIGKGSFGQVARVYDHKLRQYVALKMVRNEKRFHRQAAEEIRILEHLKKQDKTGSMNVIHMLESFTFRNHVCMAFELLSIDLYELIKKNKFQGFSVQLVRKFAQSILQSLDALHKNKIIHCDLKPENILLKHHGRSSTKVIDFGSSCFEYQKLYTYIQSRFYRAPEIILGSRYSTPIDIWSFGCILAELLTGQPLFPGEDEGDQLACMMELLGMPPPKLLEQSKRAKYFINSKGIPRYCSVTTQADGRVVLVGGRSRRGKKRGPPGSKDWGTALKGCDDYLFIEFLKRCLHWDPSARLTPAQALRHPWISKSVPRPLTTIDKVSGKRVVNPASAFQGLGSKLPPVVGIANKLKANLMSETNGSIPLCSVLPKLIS
Chain of Dual specificity mitogen-activated protein kinase kinase 2 (Homo sapiens) (P36507 whole entry): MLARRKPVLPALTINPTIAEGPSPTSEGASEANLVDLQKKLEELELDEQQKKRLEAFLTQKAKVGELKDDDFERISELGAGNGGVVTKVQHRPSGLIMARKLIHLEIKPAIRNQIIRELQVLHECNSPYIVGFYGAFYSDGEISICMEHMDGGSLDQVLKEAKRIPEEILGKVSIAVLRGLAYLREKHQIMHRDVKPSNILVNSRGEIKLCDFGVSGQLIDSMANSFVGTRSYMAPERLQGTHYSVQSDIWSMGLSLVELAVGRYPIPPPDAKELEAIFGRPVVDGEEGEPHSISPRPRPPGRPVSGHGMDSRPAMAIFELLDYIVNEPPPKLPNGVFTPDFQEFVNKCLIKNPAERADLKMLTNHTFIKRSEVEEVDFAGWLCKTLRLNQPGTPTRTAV
Chain of Serine/threonine-protein kinase D1 (Homo sapiens) (Q15139 whole entry): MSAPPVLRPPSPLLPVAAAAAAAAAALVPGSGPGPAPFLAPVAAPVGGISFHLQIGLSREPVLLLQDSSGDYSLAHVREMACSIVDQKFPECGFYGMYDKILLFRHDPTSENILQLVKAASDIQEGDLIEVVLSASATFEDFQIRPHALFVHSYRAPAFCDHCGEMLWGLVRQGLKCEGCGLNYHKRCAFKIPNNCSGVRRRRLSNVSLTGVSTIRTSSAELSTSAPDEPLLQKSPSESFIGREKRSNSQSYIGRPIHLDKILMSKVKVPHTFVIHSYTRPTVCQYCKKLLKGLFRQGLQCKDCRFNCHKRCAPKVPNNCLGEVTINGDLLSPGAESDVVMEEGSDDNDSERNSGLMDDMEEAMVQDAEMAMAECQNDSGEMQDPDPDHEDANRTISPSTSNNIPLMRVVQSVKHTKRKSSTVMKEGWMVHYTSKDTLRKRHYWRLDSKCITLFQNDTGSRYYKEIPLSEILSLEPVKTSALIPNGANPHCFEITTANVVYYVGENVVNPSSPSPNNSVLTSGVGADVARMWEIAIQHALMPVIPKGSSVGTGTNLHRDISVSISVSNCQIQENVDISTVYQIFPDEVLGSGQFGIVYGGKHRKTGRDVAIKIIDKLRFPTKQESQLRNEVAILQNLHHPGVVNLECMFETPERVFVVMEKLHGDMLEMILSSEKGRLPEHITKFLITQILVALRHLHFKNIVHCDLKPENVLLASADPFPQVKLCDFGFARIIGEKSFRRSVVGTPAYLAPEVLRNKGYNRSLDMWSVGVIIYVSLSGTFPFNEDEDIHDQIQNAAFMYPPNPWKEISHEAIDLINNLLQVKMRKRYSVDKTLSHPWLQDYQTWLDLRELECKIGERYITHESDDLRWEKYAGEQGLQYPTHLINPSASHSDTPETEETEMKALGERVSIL
Chain of Serine/threonine-protein kinase PAK 2 (Homo sapiens) (Q13177 whole entry): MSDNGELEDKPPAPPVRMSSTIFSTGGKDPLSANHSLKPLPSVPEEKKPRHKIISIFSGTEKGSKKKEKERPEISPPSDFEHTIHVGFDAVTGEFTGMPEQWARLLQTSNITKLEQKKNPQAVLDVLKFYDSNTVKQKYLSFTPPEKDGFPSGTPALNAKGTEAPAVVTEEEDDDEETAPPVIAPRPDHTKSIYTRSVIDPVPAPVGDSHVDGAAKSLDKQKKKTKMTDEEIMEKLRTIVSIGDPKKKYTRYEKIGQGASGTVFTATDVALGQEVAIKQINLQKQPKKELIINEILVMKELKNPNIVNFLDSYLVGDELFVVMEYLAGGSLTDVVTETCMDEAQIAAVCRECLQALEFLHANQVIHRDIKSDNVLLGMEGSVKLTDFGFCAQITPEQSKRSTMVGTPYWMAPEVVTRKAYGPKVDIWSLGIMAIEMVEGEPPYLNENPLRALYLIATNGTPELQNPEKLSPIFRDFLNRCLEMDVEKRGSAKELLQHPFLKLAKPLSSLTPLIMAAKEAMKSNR
Chain of Dual specificity tyrosine-phosphorylation-regulated kinase 2 (Homo sapiens) (Q92630 whole entry): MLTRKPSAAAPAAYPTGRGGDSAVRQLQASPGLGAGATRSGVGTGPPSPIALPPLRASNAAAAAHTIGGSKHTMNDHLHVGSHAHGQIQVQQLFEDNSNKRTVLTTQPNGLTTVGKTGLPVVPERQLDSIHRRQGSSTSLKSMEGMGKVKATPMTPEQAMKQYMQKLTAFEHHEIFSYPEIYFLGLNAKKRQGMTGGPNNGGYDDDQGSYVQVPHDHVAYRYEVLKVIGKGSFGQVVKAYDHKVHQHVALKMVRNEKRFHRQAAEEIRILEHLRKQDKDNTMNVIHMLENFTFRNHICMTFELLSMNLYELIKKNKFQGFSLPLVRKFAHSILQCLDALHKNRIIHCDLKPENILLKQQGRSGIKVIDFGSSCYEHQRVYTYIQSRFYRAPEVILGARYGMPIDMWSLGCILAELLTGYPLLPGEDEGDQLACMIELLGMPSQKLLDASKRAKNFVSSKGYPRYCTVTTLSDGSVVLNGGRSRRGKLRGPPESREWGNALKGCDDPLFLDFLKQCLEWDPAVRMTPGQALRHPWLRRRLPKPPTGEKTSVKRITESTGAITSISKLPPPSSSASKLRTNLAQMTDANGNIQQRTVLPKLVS

Row | Structure (SMILES) | Activity [1] [%] | Activity [2] [%] | Activity [3] [%] | Activity [4] [%] | Activity [5] [%] | Activity [6] [%] | Activity [7] [%] | Activity [8] [%] | Activity [9] [%] | Ratio [10] | Activity [11] [%] | Activity [12] [%] | Activity [13] [%] | Activity [14] [%] | Activity [15] [%] | Activity [16] [%] | Activity [17] [%] | Activity [18] [%] | Activity [19] [%] | Activity [20] [%] | further results
1 | CC[C@@H](CO)Nc1nc(NC(=N)N)c2ncn(C(C)C)c2n1 | 38 | 43 | 39 | 39 | 48 | 16 | 11 | 5 | 75 | 0.09 | 11 | 50 | 108 | 18 | 11 | 16 | 1 | 4 | 33 | 7 | Activity [21]: 24%; Activity [22]: 48%; Activity [23]: 67%; IC50 [24]: 0.9 µM
2 | CC[C@H](CO)Nc1nc(NC(=N)N)c2ncn(C(C)C)c2n1 | 45 | 35 | 53 | 31 | 41 | 16 | 21 | 4 | 64 | 0.08 | 13 | 58 | 108 | 17 | 18 | 27 | 1 | 4 | 43 | 5 | Activity [21]: 35%; Activity [22]: 53%; Activity [23]: 77%; IC50 [24]: 2.1 µM
